System: U2OS
Assay: Multiplex assay against U2OS
Format: toxicity, cell-based
Settings: human
Outline: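 On a CQ1 microscope at 37°C and 5% CO2, live cells were imaged after compound addition. They had been stained at seeding with Hoechst33342, BioTracker Green Microtubule Cytoskeleton Dye, MitoTracker Red and Annexin V Alexa Fluor 680. CellPathfinder machine-learning gating assigned cells to Hoechst high-intensity objects or normal cells, normal cells to healthy, pyknosed or fragmented nuclei, and pyknosed cells to mitotic or apoptotic. Tubulin, mitochondrial-mass and membrane-permeability phenotypes are per cents of healthy-nucleus cells.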

[1] = 12 h, 1 µM, compound concentration 1 uM, replicate 1
[2] = 12 h, 1 µM, compound concentration 1 uM, replicate 2
[3] = 12 h, 10 µM, compound concentration 10 uM, replicate 1
[4] = 12 h, 10 µM, compound concentration 10 uM, replicate 2
[5] = 24 h, 1 µM, compound concentration 1 uM, replicate 1
[6] = 24 h, 1 µM, compound concentration 1 uM, replicate 2
[7] = 24 h, 10 µM, compound concentration 10 uM, replicate 1
[8] = 24 h, 10 µM, compound concentration 10 uM, replicate 2
[9] = 48 h, 1 µM, compound concentration 1 uM, replicate 1
[10] = 48 h, 1 µM, compound concentration 1 uM, replicate 2
[11] = 48 h, 10 µM, compound concentration 10 uM, replicate 1
[12] = 48 h, 10 µM, compound concentration 10 uM, replicate 2

SMILES: COc1cc(-n2cnc3cc(-c4ccc(Cl)cc4)sc3c2=O)ccc1OCCN1CCCC1
- Population Apoptotic (%) [1]: 45%
- Population Fragmented Nuclei (%) [1]: 12%
- Population Healthy Nuclei (%) [1]: 70%
- Population Hoechst High Intensity Objects (%) [1]: 9%
- Population Membrane Permeable-Phenotype (%) [1]: 9%
- Population Mitochondria Different-Phenotype (%) [1]: 63%
- Population Mitotic Cells (%) [1]: 54%
- Population Normal (%) [1]: 90%
- Population Pyknosed Nuclei (%) [1]: 16%
- Population Tubulin-Different-Phenotype (%) [1]: 65%
- Total Cell Count [1]: 157
- Population Apoptotic (%) [2]: 71%
- Population Fragmented Nuclei (%) [2]: 11%
- Population Healthy Nuclei (%) [2]: 77%
- Population Hoechst High Intensity Objects (%) [2]: 16%
- Population Membrane Permeable-Phenotype (%) [2]: 10%
- Population Mitochondria Different-Phenotype (%) [2]: 44%
- Population Mitotic Cells (%) [2]: 28%
- Population Normal (%) [2]: 84%
- Population Pyknosed Nuclei (%) [2]: 11%
- Population Tubulin-Different-Phenotype (%) [2]: 34%
- Total Cell Count [2]: 78
- Population Apoptotic (%) [3]: 72%
- Population Fragmented Nuclei (%) [3]: 32%
- Population Healthy Nuclei (%) [3]: 13%
- Population Hoechst High Intensity Objects (%) [3]: 10%
- Population Membrane Permeable-Phenotype (%) [3]: 61%
- Population Mitochondria Different-Phenotype (%) [3]: 100%
- Population Mitotic Cells (%) [3]: 27%
- Population Normal (%) [3]: 90%
- Population Pyknosed Nuclei (%) [3]: 54%
- Population Tubulin-Different-Phenotype (%) [3]: 100%
- Total Cell Count [3]: 144
- Population Apoptotic (%) [4]: 26%
- Population Fragmented Nuclei (%) [4]: 22%
- Population Healthy Nuclei (%) [4]: 57%
- Population Hoechst High Intensity Objects (%) [4]: 8%
- Population Membrane Permeable-Phenotype (%) [4]: 34%
- Population Mitochondria Different-Phenotype (%) [4]: 93%
- Population Mitotic Cells (%) [4]: 73%
- Population Normal (%) [4]: 91%
- Population Pyknosed Nuclei (%) [4]: 19%
- Population Tubulin-Different-Phenotype (%) [4]: 97%
- Total Cell Count [4]: 75
- Population Apoptotic (%) [5]: 56%
- Population Fragmented Nuclei (%) [5]: 6%
- Population Healthy Nuclei (%) [5]: 76%
- Population Hoechst High Intensity Objects (%) [5]: 6%
- Population Membrane Permeable-Phenotype (%) [5]: 8%
- Population Mitochondria Different-Phenotype (%) [5]: 45%
- Population Mitotic Cells (%) [5]: 43%
- Population Normal (%) [5]: 93%
- Population Pyknosed Nuclei (%) [5]: 16%
- Population Tubulin-Different-Phenotype (%) [5]: 42%
- Total Cell Count [5]: 175
- Population Apoptotic (%) [6]: 62%
- Population Fragmented Nuclei (%) [6]: 16%
- Population Healthy Nuclei (%) [6]: 71%
- Population Hoechst High Intensity Objects (%) [6]: 10%
- Population Membrane Permeable-Phenotype (%) [6]: 6%
- Population Mitochondria Different-Phenotype (%) [6]: 25%
- Population Mitotic Cells (%) [6]: 37%
- Population Normal (%) [6]: 89%
- Population Pyknosed Nuclei (%) [6]: 12%
- Population Tubulin-Different-Phenotype (%) [6]: 21%
- Total Cell Count [6]: 83
- Population Apoptotic (%) [7]: 95%
- Population Fragmented Nuclei (%) [7]: 48%
- Population Healthy Nuclei (%) [7]: 3%
- Population Hoechst High Intensity Objects (%) [7]: 11%
- Population Membrane Permeable-Phenotype (%) [7]: 100%
- Population Mitochondria Different-Phenotype (%) [7]: 100%
- Population Mitotic Cells (%) [7]: 4%
- Population Normal (%) [7]: 88%
- Population Pyknosed Nuclei (%) [7]: 47%
- Population Tubulin-Different-Phenotype (%) [7]: 100%
- Total Cell Count [7]: 147
- Population Apoptotic (%) [8]: 47%
- Population Fragmented Nuclei (%) [8]: 24%
- Population Healthy Nuclei (%) [8]: 52%
- Population Hoechst High Intensity Objects (%) [8]: 14%
- Population Membrane Permeable-Phenotype (%) [8]: 42%
- Population Mitochondria Different-Phenotype (%) [8]: 89%
- Population Mitotic Cells (%) [8]: 52%
- Population Normal (%) [8]: 85%
- Population Pyknosed Nuclei (%) [8]: 23%
- Population Tubulin-Different-Phenotype (%) [8]: 81%
- Total Cell Count [8]: 74
- Population Apoptotic (%) [9]: 59%
- Population Fragmented Nuclei (%) [9]: 10%
- Population Hoechst High Intensity Objects (%) [9]: 3%
- Population Membrane Permeable-Phenotype (%) [9]: 7%
- Population Mitochondria Different-Phenotype (%) [9]: 28%
- Population Mitotic Cells (%) [9]: 40%
- Population Normal (%) [9]: 96%
- Population Pyknosed Nuclei (%) [9]: 14%
- Population Tubulin-Different-Phenotype (%) [9]: 31%
- Total Cell Count [9]: 187
- Population Apoptotic (%) [10]: 63%
- Population Fragmented Nuclei (%) [10]: 12%
- Population Healthy Nuclei (%) [10]: 74%
- Population Hoechst High Intensity Objects (%) [10]: 5%
- Population Membrane Permeable-Phenotype (%) [10]: 21%
- Population Mitochondria Different-Phenotype (%) [10]: 31%
- Population Mitotic Cells (%) [10]: 36%
- Population Normal (%) [10]: 94%
- Population Pyknosed Nuclei (%) [10]: 13%
- Population Tubulin-Different-Phenotype (%) [10]: 19%
- Total Cell Count [10]: 79
- Population Apoptotic (%) [11]: 97%
- Population Fragmented Nuclei (%) [11]: 33%
- Population Healthy Nuclei (%) [11]: 7%
- Population Hoechst High Intensity Objects (%) [11]: 20%
- Population Membrane Permeable-Phenotype (%) [11]: 88%
- Population Mitochondria Different-Phenotype (%) [11]: 100%
- Population Mitotic Cells (%) [11]: 2%
- Population Normal (%) [11]: 79%
- Population Pyknosed Nuclei (%) [11]: 59%
- Population Tubulin-Different-Phenotype (%) [11]: 100%
- Total Cell Count [11]: 189
- Population Apoptotic (%) [12]: 53%
- Population Fragmented Nuclei (%) [12]: 25%
- Population Healthy Nuclei (%) [12]: 59%
- Population Hoechst High Intensity Objects (%) [12]: 5%
- Population Membrane Permeable-Phenotype (%) [12]: 56%
- Population Mitochondria Different-Phenotype (%) [12]: 96%
- Population Mitotic Cells (%) [12]: 46%
- Population Normal (%) [12]: 94%
- Population Pyknosed Nuclei (%) [12]: 15%
- Population Tubulin-Different-Phenotype (%) [12]: 96%
- Total Cell Count [12]: 87
